# ChEMBL document CHEMBL1212766, “Dose escalation study of the safety, tolerability, and pharmacokinetics of nemonoxacin (TG-873870), a novel potent broad-spectrum nonfluorinated quinolone, in healthy volunteers” (Antimicrob Agents Chemother, 2010)
# Legend:
# [1] = system: Homo sapiens; assay: Toxicity in healthy human assessed as occurrence of ear pain at 1000 […], po; type: organism-based; design: route oral; details: in vivo
# [2] = system: Homo sapiens; assay: Toxicity in healthy human assessed as occurrence of abdominal pain at 1500 […], po; type: organism-based, Abdomen; design: route oral; details: in vivo
# Method in brief: (§1)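 Double-blind, placebo-controlled single ascending oral dose; two placebo and six active subjects per cohort. Adverse events were recorded throughout the dosing period and at follow-up, with confinement to 96 h after dosing. Results are reported as number and percentage of subjects with the event (n/N × 100).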
# [3] = system: Streptococcus pneumoniae; assay: Ratio of fCmax to MIC90 for Streptococcus pneumoniae; type: functional
# Method in brief: (§2)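 Fasted healthy adults got a single oral 500 mg dose with 240 ml water. Plasma was sampled predose to 96 h and assayed by LC-MS/MS (5–5,000 ng/ml). Cmax was read from individual profiles, and AUC0-∞ came from linear trapezoid plus extrapolation. Free fraction was measured by ultrafiltration (30,000 MWCO) of 0.5 and 6 h plasma. Free exposure was divided by the isolate MIC90.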
# [4] = Cmax in healthy human at 25 mg, po administered as single dose; details: in vivo
# [5] = system: Streptococcus pneumoniae; assay: Ratio of fAUC to MIC90 for penicillin-resistant Streptococcus pneumoniae; type: functional; method in brief: as §2
# [6] = system: Homo sapiens; assay: Toxicity in healthy human assessed as occurrence of headache at 125 […], po; type: organism-based; design: route oral; details: in vivo
# [7] = system: Homo sapiens; assay: Toxicity in healthy human assessed as occurrence of abdominal pain at 250 […], po; type: organism-based, Abdomen; design: route oral; details: in vivo; method in brief: as §1
# [8] = system: Streptococcus pneumoniae; assay: Ratio of fAUC to MIC90 for penicillin-intermediate Streptococcus pneumoniae; type: functional; method in brief: as §2
# [9] = system: Homo sapiens; assay: AUC (0 to infinity) in healthy human at 125 […], po administered as single dose; type: ADME, organism-based, Plasma; design: time infinity, route oral; details: in vivo
# [10] = Terminal phase elimination half-life in healthy human at 25 […], po administered single dose; type: ADME, organism-based; design: route oral; details: in vivo
# Method in brief: (§3)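 After one fasted oral dose (six healthy subjects per cohort), plasma was sampled from 0.5 to 96 h and assayed by LC-MS/MS (LLOQ 5 ng/ml). λz came from least-squares regression on at least the last three log-concentration points, and t1/2 = 0.693/λz. Values are means (SD).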
# [11] = system: Homo sapiens; assay: Toxicity in healthy human assessed as occurrence of oral hypoesthesia at 500 […], po; type: organism-based; design: route oral; details: in vivo
# [12] = Tmax in healthy human at 25 mg, po administered as single dose; details: in vivo
# [13] = system: Homo sapiens; assay: Toxicity in healthy human assessed as occurrence of abdominal pain at 500 […], po; type: organism-based, Abdomen; design: route oral; details: in vivo; method in brief: as §1
# [14] = system: Homo sapiens; assay: Toxicity in healthy human assessed as occurrence of pustular rashes at 125 […], po; type: organism-based; design: route oral; details: in vivo
# [15] = system: Homo sapiens; assay: Toxicity in healthy human assessed as occurrence of ear pain at 25 […], po; type: organism-based; design: route oral; details: in vivo
# [16] = Clearance in healthy human assessed as recovery of unchanged drug in urine at 250 […], po administered as single dose; type: ADME, organism-based; design: route oral; details: read-out: Recovered in urine
# Method in brief: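 Healthy volunteers, six on drug per cohort, fasted 10 h and given one oral dose with 240 ml water, then fasted 4 h more. Urine was pooled over intervals from 0-2 to 72-96 h and stored at about −70°C. Drug was measured by solid-phase extraction and LC-MS/MS (LLOQ 200 ng/ml), giving the percent of dose recovered unchanged. Values are means (SD).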
# [17] = system: Homo sapiens; assay: Toxicity in healthy human assessed as occurrence of abdominal pain at 125 […], po; type: organism-based, Abdomen; design: route oral; details: in vivo; method in brief: as §1
# [18] = Tmax in healthy human at 1500 […], po administered as single dose; type: ADME, organism-based; design: route oral; details: in vivo
# Method in brief: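 Tmax was read by visual inspection of individual plasma concentration–time profiles. Plasma was sampled at 0.5-h steps early on and then out to 96 h, and assayed by LC-MS/MS. Subjects were fasted healthy volunteers, six per cohort, given one oral dose with 240 ml water. Values are means (SD).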
# [19] = system: Streptococcus pneumoniae; assay: Ratio of fCmax to MIC90 for penicillin-sensitive Streptococcus pneumoniae; type: functional; method in brief: as §2
# [20] = Renal clearance in healthy human at 250 mg, po administered as single dose; details: in vivo, read-out: CL_renal (converted)
# [21] = system: Homo sapiens; assay: Toxicity in healthy human assessed as occurrence of erythema at 25 […], po; type: organism-based; design: route oral; details: in vivo
# [22] = system: Homo sapiens; assay: Toxicity in healthy human assessed as occurrence of contact dermatitis at 50 […], po; type: organism-based; design: route oral; details: in vivo
# Method in brief: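 Randomized, double-blind, placebo-controlled single ascending oral doses in healthy volunteers (cohorts of 6 active, 2 placebo; 25–1,500 mg). After a 10-h fast, dose given with 240 ml water; fasting continued 4 h. Subjects were confined to 96 h postdose. AEs were recorded throughout dosing and at follow-up, reported as number and percentage of subjects with events per treatment.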
# [23] = system: Homo sapiens; assay: Toxicity in healthy human assessed as occurrence of pruritus at 1500 […], po; type: organism-based; design: route oral; details: in vivo
# [24] = system: Homo sapiens; assay: Toxicity in healthy human assessed as occurrence of ear pain at 50 […], po; type: organism-based; design: route oral; details: in vivo
# [25] = system: Streptococcus pneumoniae; assay: Ratio of fCmax to MIC90 for ciprofloxacin-resistant Streptococcus pneumoniae; type: functional; method in brief: as §2
# [26] = system: Streptococcus pneumoniae; assay: Ratio of fAUC to MIC90 for Penicillin-sensitive Streptococcus pneumoniae; type: functional; method in brief: as §2
# [27] = system: Homo sapiens; assay: Toxicity in healthy human assessed as occurrence of headache at 500 […], po; type: organism-based; design: route oral; details: in vivo
# [28] = Terminal phase elimination half-life in healthy human at 1500 mg, po administered single dose; details: in vivo
# [29] = Renal clearance in healthy human at 50 […], po administered as single dose; type: ADME, organism-based, Kidney; design: route oral; details: in vivo, read-out: CL_renal (converted)
# Method in brief: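 Renal clearance (CL_r) came from noncompartmental analysis of plasma drawn through 96 h and urine collected over fixed intervals to 96 h. Subjects were fasted healthy volunteers, six per dose cohort, given one oral dose with 240 ml water. Plasma and urine were assayed by LC-MS/MS after solid-phase extraction, with urine LLOQ 200 ng/ml. Values are means (SD).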
# [30] = system: Homo sapiens; assay: Toxicity in healthy human assessed as occurrence of headache at 1000 […], po; type: organism-based; design: route oral; details: in vivo
# [31] = system: Homo sapiens; assay: Toxicity in healthy human assessed as occurrence of oral hypoesthesia at 1500 […], po; type: organism-based; design: route oral; details: in vivo
# [32] = system: Staphylococcus aureus; assay: Antimicrobial activity against methicillin-resistant Staphylococcus aureus; type: functional
# [33] = system: Streptococcus pneumoniae; assay: Ratio of fCmax to MIC90 for penicillin-intermediate Streptococcus pneumoniae; type: functional; method in brief: as §2
# [34] = system: Homo sapiens; assay: Toxicity in healthy human assessed as occurrence of pruritus at 125 […], po; type: organism-based; design: route oral; details: in vivo
# [35] = Terminal phase elimination half-life in healthy human at 500 […], po administered single dose; type: ADME, organism-based; design: route oral; details: in vivo; method in brief: as §3
# [36] = system: Homo sapiens; assay: AUC (0 to infinity) in healthy human at 1000 mg, po administered as single dose; details: in vivo
# [37] = system: Homo sapiens; assay: Clearance in healthy human at 125 […], po administered as single dose; type: ADME, organism-based; design: route oral; details: in vivo
# Method in brief: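 Randomized, double-blind, placebo-controlled single ascending oral dose in fasted healthy subjects (six on drug per cohort, with 240 ml water). Plasma sampled predose through 96 h and assayed by validated LC-MS/MS over 5–5,000 ng/ml. Oral clearance (CL_o) came from noncompartmental analysis, with AUC_0-∞ from linear trapezoids plus C_last/λz. Values are means (SD).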
# [38] = Cmax in healthy human at 500 mg, po administered as single dose; details: in vivo
structure (smiles),measurement,setting,value
COc1c(N2C[C@@H](C)C[C@H](N)C2)ccc2c(=O)c(C(=O)O)cn(C3CC3)c12 [NEMONOXACIN],Activity,[1],0%
same,Activity,[2],17%
same,Ratio,[3],191
same,Cmax,[4],150 ng/mL
same,Ratio,[5],906
same,Activity,[6],0%
same,Activity,[7],0%
same,Ratio,[8],1812
same,AUC,[9],7670 ng·h/mL
same,half-life,[10],9.71 h
same,Activity,[11],0%
same,Tmax,[12],0.92 h
same,Activity,[13],0%
same,Activity,[14],17%
same,Activity,[15],0%
same,dose excreted,[16],44.9%
same,Activity,[17],0%
same,Tmax,[18],2.67 h
same,Ratio,[19],191
same,CL renal,[20],1.83 mL/min/kg
same,Activity,[21],0%
same,Activity,[22],0%
same,Activity,[23],50%
same,Activity,[24],0%
same,Ratio,[25],24
same,Ratio,[26],1812
same,Activity,[27],0%
same,half-life,[28],13 h
same,CL renal,[29],2 mL/min/kg
same,Activity,[30],17%
same,Activity,[31],0%
same,MIC90,[32],0.06 µg/mL
same,Ratio,[33],191
same,Activity,[34],0%
same,half-life,[35],14.8 h
same,AUC,[36],63310 ng·h/mL
same,CL,[37],3.67 mL/min/kg
same,Cmax,[38],3410 ng/mL
